Columns and labels:
[1] = Drug excretion in male Sprague-Dawley rat urine at 10 mg/kg, iv administered as bolus dose measured at 1 to 4 hrs post-dose by liquid scintillation counting analysis; type: ADME, organism-based; design: dose 10 mg/kg, route intravenous; settings: in vivo
Method in brief: (§1)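 Single [³⁵S]-prodrug dose to rats, i.v. tail-vein bolus (PEG 400/saline vehicle) or oral gavage (citric acid buffer pH 2.5), 5 ml/kg. Urine and feces collected ~1, 4 and 24 h postdose. Radioactivity counted by liquid scintillation and expressed as % of administered dose. Mean and S.D. from nine rats per sex.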

[2] = Drug excretion in female Sprague-Dawley rat urine at 10 mg/kg, iv administered as bolus dose measured at 0 to 1 hr post-dose by liquid scintillation counting analysis; type: ADME, organism-based; design: dose 10 mg/kg, route intravenous; settings: in vivo; method in brief: as §1
[3] = Drug excretion in male Sprague-Dawley rat urine at 10 mg/kg, po administered as single dose measured at 1 to 4 hrs post-dose by liquid scintillation counting analysis; type: ADME, organism-based; design: dose 10 mg/kg, route oral; settings: in vivo; method in brief: as §1
[4] = Drug excretion in male Sprague-Dawley rat urine at 10 mg/kg, po administered as single dose measured at 4 to 24 hrs post-dose by liquid scintillation counting analysis; type: ADME, organism-based; design: dose 10 mg/kg, route oral; settings: in vivo; method in brief: as §1
[5] = Drug excretion in male Sprague-Dawley rat urine at 10 mg/kg, po administered as single dose measured at 0 to 24 hrs post-dose by liquid scintillation counting analysis; type: ADME, organism-based; design: dose 10 mg/kg, route oral; settings: in vivo; method in brief: as §1
[6] = Drug excretion in female Sprague-Dawley rat urine at 10 mg/kg, po administered as single dose measured at 0 to 1 hr post-dose by liquid scintillation counting analysis; type: ADME, organism-based; design: dose 10 mg/kg, route oral; settings: in vivo; method in brief: as §1
[7] = Drug excretion in female Sprague-Dawley rat urine at 10 mg/kg, po administered as single dose measured at 1 to 4 hrs post-dose by liquid scintillation counting analysis; type: ADME, organism-based; design: dose 10 mg/kg, route oral; settings: in vivo; method in brief: as §1
[8] = Drug excretion in female Sprague-Dawley rat urine at 10 mg/kg, po administered as single dose measured at 4 to 24 hrs post-dose by liquid scintillation counting analysis; type: ADME, organism-based; design: dose 10 mg/kg, route oral; settings: in vivo; method in brief: as §1
[9] = Drug excretion in male Sprague-Dawley rat feces at 10 mg/kg, iv administered as bolus dose measured at 4 to 24 hrs post-dose by liquid scintillation counting analysis; type: ADME, organism-based; design: dose 10 mg/kg, route intravenous; settings: in vivo; method in brief: as §1
[10] = Drug excretion in male Sprague-Dawley rat feces at 10 mg/kg, iv administered as bolus dose measured at 0 to 24 hrs post-dose by liquid scintillation counting analysis; type: ADME, organism-based; design: dose 10 mg/kg, route intravenous; settings: in vivo; method in brief: as §1
Rattus norvegicus [11] = assay: Terminal half life in female Sprague-Dawley rat at 10 mg/kg, iv administered as bolus dose by liquid scintillation counting analysis; type: ADME, organism-based; design: dose 10 mg/kg, route intravenous; settings: in vivo
Method in brief: (§2)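 Radioactivity in plasma from rats given a single [35S]-labelled dose, iv (tail vein, 25% PEG 400/75% saline) or oral gavage (0.05 M citric acid, pH 2.5), sampled at 1, 4 and 24 h, measured by liquid scintillation as µg-Eq/ml. Elimination t1/2 and Tmax were derived by noncompartmental analysis with sparse sampling, from nine male and nine female rats.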

Rattus norvegicus [12] = assay: Tmax in male Sprague-Dawley rat at 10 mg/kg, po administered as single dose by liquid scintillation counting analysis; type: ADME, organism-based; design: dose 10 mg/kg, route oral; settings: in vivo; method in brief: as §2
[13] = Drug excretion in male Sprague-Dawley rat feces at 10 mg/kg, po administered as single dose measured at 0 to 1 hr post-dose by liquid scintillation counting analysis; type: ADME, organism-based; design: dose 10 mg/kg, route oral; settings: in vivo; method in brief: as §1
[14] = Drug excretion in male Sprague-Dawley rat feces at 10 mg/kg, po administered as single dose measured at 0 to 24 hrs post-dose by liquid scintillation counting analysis; type: ADME, organism-based; design: dose 10 mg/kg, route oral; settings: in vivo; method in brief: as §1
[15] = Drug excretion in female Sprague-Dawley rat feces at 10 mg/kg, po administered as single dose measured at 1 to 4 hrs post-dose by liquid scintillation counting analysis; type: ADME, organism-based; design: dose 10 mg/kg, route oral; settings: in vivo; method in brief: as §1
Liver = assay: Drug uptake in Sprague-Dawley rat liver at 10 mg/kg, iv administered as bolus dose measured at 1 to 24 hrs post-dose by liquid scintillation counting analysis; type: ADME, organism-based; design: dose 10 mg/kg, route intravenous; settings: in vivo
Method in brief: (§3)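 [35S]-labelled prodrug given once to rats, iv bolus via tail vein (25% PEG 400/75% saline) or oral gavage (0.05 M citric acid buffer, pH 2.5), 5 ml/kg. Rats euthanised at 1, 4 or 24 h. Liver, lung, kidney, heart, brain, spleen, tail and retro-orbital plasma were collected. Samples were homogenised and solubilised, and radioactivity was counted by liquid scintillation. Values are µg-equivalent/ml or g and % of dose.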

Lung = assay: Drug uptake in Sprague-Dawley rat lung at 10 mg/kg, iv administered as bolus dose measured at 1 to 24 hrs post-dose by liquid scintillation counting analysis; type: ADME, organism-based; design: dose 10 mg/kg, route intravenous; settings: in vivo; method in brief: as §3
Blood = assay: Drug uptake in Sprague-Dawley rat blood at 10 mg/kg, po administered as single dose measured at 4 hrs post-dose by liquid scintillation counting analysis; type: ADME, organism-based; design: dose 10 mg/kg, route oral; settings: in vivo
Method in brief: (§4)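 Single i.v. tail-vein bolus or oral gavage of [³⁵S]-prodrug to rats, 5 ml/kg. Euthanised by i.p. pentobarbital overdose at 1, 4 or 24 h. Retro-orbital blood collected; liver, lung, kidney, heart, brain and spleen frozen. Tissues homogenised, solubilised and counted by liquid scintillation. Radioactivity given as µg-Eq/g and % of dose.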

Nucleic Acid = assay: Ratio of drug level in liver to plasma in female Sprague-Dawley rat at 10 mg/kg, iv administered as bolus dose measured after 1 hr by liquid scintillation counting analysis; type: ADME, organism-based; design: dose 10 mg/kg, route intravenous; settings: other tissue
Method in brief: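 Rats received a single iv bolus of the [35S]-labelled prodrug via tail vein in 25% PEG 400/75% saline, 5 ml/kg. Liver (solubilised homogenate) and plasma (EDTA blood, retro-orbital, just before necropsy) were taken at 1, 4 and 24 h and counted by liquid scintillation. The liver/plasma concentration ratio is the mean at each time point, from nine male and nine female rats.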

Rattus norvegicus [16] = assay: Drug recovery in male Sprague-Dawley rat at 10 mg/kg, iv administered as bolus dose measured after 24 hrs by liquid scintillation counting analysis; type: ADME, organism-based; design: dose 10 mg/kg, route intravenous; settings: in vivo
Method in brief: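 Rats got a single i.v. bolus or oral gavage dose of [³⁵S]-prodrug at 5 ml/kg over a 24 h study. Radioactivity in blood, tissues, carcass, urine and feces measured by liquid scintillation counting. Total recovery given as % of administered dose at 24 h.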

Heart [17] = assay: Drug uptake in Sprague-Dawley rat heart at 10 mg/kg, iv administered as bolus dose measured at 1 to 24 hrs post-dose by liquid scintillation counting analysis; type: ADME, organism-based; design: dose 10 mg/kg, route intravenous; settings: in vivo; method in brief: as §4
Spleen [18] = assay: Drug uptake in Sprague-Dawley rat spleen at 10 mg/kg, iv administered as bolus dose measured at 1 to 24 hrs post-dose by liquid scintillation counting analysis; type: ADME, organism-based; design: dose 10 mg/kg, route intravenous; settings: in vivo; method in brief: as §3
Rattus norvegicus [19] = assay: Cmax in female Sprague-Dawley rat at 10 mg/kg, po administered as single dose by liquid scintillation counting analysis; type: ADME, organism-based; design: dose 10 mg/kg, route oral; settings: in vivo
Method in brief: (§5)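 Single dose of [³⁵S]-labelled prodrug to rats, i.v. tail-vein bolus in 25% PEG 400/75% saline or oral gavage in 0.05 M citric acid buffer pH 2.5, 5 ml/kg. Retro-orbital blood into EDTA at 1, 4 or 24 h; plasma by centrifugation. Radioactivity by liquid scintillation counting as µg-Eq/ml. Noncompartmental sparse-sampling analysis gives Cmax and AUC; nine rats per sex.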

Rattus norvegicus [20] = assay: AUC in male Sprague-Dawley rat at 10 mg/kg, po administered as single dose by liquid scintillation counting analysis; type: ADME, organism-based, Plasma; design: dose 10 mg/kg, route oral; settings: in vivo; method in brief: as §5
Spleen [21] = assay: Drug uptake in Sprague-Dawley rat spleen at 10 mg/kg, po administered as single dose measured at 1 to 24 hrs post-dose by liquid scintillation counting analysis; type: ADME, organism-based; design: dose 10 mg/kg, route oral; settings: in vivo; method in brief: as §3
Heart [22] = assay: Drug uptake in Sprague-Dawley rat heart at 10 mg/kg, po administered as single dose measured at 1 to 24 hrs post-dose by liquid scintillation counting analysis; type: ADME, organism-based; design: dose 10 mg/kg, route oral; settings: in vivo; method in brief: as §4

CO[C@@H]1[C@H](OP(=O)(OC[C@H]2O[C@@H](n3cnc4c(N)ncnc43)C[C@@H]2O)[35S]COC(=O)OC(C)C)[C@@H](CO)O[C@H]1n1ccc(=O)[nH]c1=O (stereo partly specified)
Drug excretion [1]: 11.33% | Drug excretion [2]: 15.81% | Drug excretion [3]: 0.86% | Drug excretion [4]: 33.73% | Drug excretion [5]: 34.59% | Drug excretion [6]: 0.16% | Drug excretion [7]: 2.04% | Drug excretion [8]: 34.78% | Drug excretion [9]: 16.9% | Drug excretion [10]: 16.9% | beta t1/2 (Rattus norvegicus [11]): 9 h | Tmax (Rattus norvegicus [12]): 4 h | Drug excretion [13]: 0.01% | Drug excretion [14]: 35.71% | Drug excretion [15]: 0.08% | Drug uptake (Liver): Active | Drug uptake (Lung): Active | Drug uptake (Blood): Active | Ratio (Nucleic Acid): 3.89 | Drug recovery (Rattus norvegicus [16]): 83.7% | Drug uptake (Heart [17]): <= 0.5% | Drug uptake (Spleen [18]): <= 0.5% | Cmax (Rattus norvegicus [19]): 2.5 ugequiv/ml | AUC (Rattus norvegicus [20]): 26.86 ugequiv.h/ml | Drug uptake (Spleen [21]): <= 0.5% | Drug uptake (Heart [22]): <= 0.5%

Reference: ChEMBL document CHEMBL3526154, “Metabolism, pharmacokinetics, tissue distribution, and stability studies of the prodrug analog of an anti-hepatitis B virus dinucleoside phosphorothioate” (Drug Metab Dispos, 2012)
